Measurements taken from ChEMBL document CHEMBL1124109, “Novel calcium antagonists. Synthesis and structure-activity relationship studies of benzothiazoline derivatives” (J Med Chem, 1988).

Legend:
[1] = species: Cavia porcellus; experiment: In vitro molar concentration required to block [Ca2+] -induced contraction of K+-depolarized taenia cecum of guinea pigs; type: functional; details: Caecum
How it was run: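 Guinea pig taenia cecum washed with Ca2+-free high-K+ Krebs solution after equilibration. Compound applied 5 min before CaCl2 (3 × 10^-4 M). Contraction recorded isotonically.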

[2] = species: Mus musculus; experiment: Effect on acute thrombic death induced by collagen in mice; type: functional; details: read-out: ID50 (the source's name)
How it was run: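 Male ddY mice (20-30 g) given compound orally as 0.5% tragacanth suspension 3 h before rapid tail-vein injection (2 s) of collagen (type III, 3 mg/mL in acetic acid/Tris pH 7.4), about 30 mg/kg, set so […] within 3 min. Survival scored; % inhibition = (St - Sc)/(100 - Sc); ID50 in mg/kg po; n=8 treated, 12 control.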

[3] = system: Rattus norvegicus; experiment: Hypotensive effect in Spontaneously hypertensive rats as maximum decrease in systolic blood pressure at 30 mg/kg, po dose; type: functional, Artery
How it was run: (§1)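 Male SHR, 300-400 g, conscious, 6-13 animals. Oral dosing as a 0.5% methylcellulose suspension. Systolic pressure by tail-cuff plethysmography at 0, 1, 3, 6, 9 and 24 h after dosing; heart rate from pulse over 4 s. Value is maximum SBP fall, mean ± SEM of six animals; Dunnett's test.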

[4] = system: Rattus norvegicus; experiment: Hypotensive effect in Spontaneously hypertensive rats as maximum decrease in systolic blood pressure at 100 mg/kg, po dose; type: functional, Artery; how it was run: as §1
[5] = species: Oryctolagus cuniculus; experiment: Electrophysiological effect in isolated rabbit hearts as molar concentration that prolongs the His bundle ventricular (H-V) conduction time by 10%; type: functional, Cardiac ventricle
[6] = species: Oryctolagus cuniculus; experiment: Electrophysiological effect in isolated rabbit hearts as molar concentration that prolongs the atrio-His bundle (A-H) conduction time by 30%; type: functional
[7] = Ratio between EC10 and EC30 in isolated rabbit hearts in His bundle ventricular intervals; type: functional
[8] = system: Rattus norvegicus; experiment: Hypotensive effect in Spontaneously hypertensive rats as maximum decrease in systolic blood pressure at 10 mg/kg, po dose; type: functional, Artery; how it was run: as §1

Structure (SMILES)	IC50 [1]	other results
COc1ccc(OCCCN2CCC(C(=O)c3ccccc3)CC2)c(C2Sc3ccccc3N2C(C)=O)c1 (configuration not stated)	11 µM	
CC(=O)N1c2ccccc2SC1c1cc([N+](=O)[O-])ccc1OCCCN(C)C (configuration not stated)	6.2 µM	
CC(=O)N1c2ccccc2SC1c1ccc(OCCCN(C)C)cc1 (configuration not stated)	5.5 µM	
CC(=O)N1c2ccccc2SC1c1ccccc1OCCCN(C)C1CCCCC1 (configuration not stated)	1.7 µM	
COc1ccc(OCCCCCN(C)CCc2cc(OC)c(OC)c(OC)c2)c(C2Sc3ccccc3N2C(C)=O)c1 (configuration not stated)	1.3 µM	
COc1ccc(OCCCCNCCc2cc(OC)c(OC)c(OC)c2)c(C2Sc3ccccc3N2C(C)=O)c1 (configuration not stated)	6.5 µM	
COc1ccc(OCCCCN(C)CCc2ccc(OC)c(OC)c2OC)c(C2Sc3ccccc3N2C(C)=O)c1 (configuration not stated)	0.34 µM	
CC(=O)N1c2ccccc2SC1c1cc([N+](=O)[O-])ccc1OCCCCN(C)C1CCCCC1 (configuration not stated)	5.4 µM	
COc1ccc(OCCCN(C)CCc2cc(OC)c(OC)c(OC)c2)c(C2Sc3ccccc3N2C(C)=O)c1 (configuration not stated)	0.78 µM	
CCN(CCCCOc1ccc(OC)cc1C1Sc2ccccc2N1C(C)=O)CCc1cc(OC)c(OC)c(OC)c1 (configuration not stated)	1 µM	
COc1ccc(OCCCCN2CCC(C(=O)c3ccccc3)CC2)c(C2SCCN2C(C)=O)c1 (configuration not stated)	410 µM	
CCC(=O)N1c2ccccc2SC1c1cc(OC)ccc1OCCCCCN(C)C1CCCCC1 (configuration not stated)	7 µM	
CC(=O)N1CCSC1c1ccccc1OCCN(C)C (configuration not stated)	> 100 µM	
COc1ccc(OCCCN(C)CCc2ccc(OC)c(OC)c2)c(C2Sc3ccccc3N2C(C)=O)c1 (configuration not stated)	0.78 µM	
COc1cccc(C2Sc3ccccc3N2C(C)=O)c1OCCCCN(C)C1CCCCC1 (configuration not stated)	8.8 µM	
COc1ccc(OCCCCN(C)CCc2cc(OC)c(OC)c(OC)c2)c(C2Sc3ccccc3N2C(C)=O)c1 (configuration not stated)	0.13 µM	ED50 [2]: 12 mg/kg; Decrease of SBP [3]: 48.3 mmHg; Decrease of SBP [4]: 87.5 mmHg; EC10 [5]: 0.2 µM
COc1ccc(OCCCCCCN(C)C2CCCCC2)c(C2Sc3ccccc3N2C(C)=O)c1 (configuration not stated)	4.2 µM	
CC(=O)N1c2ccccc2SC1c1ccccc1OCCCN(C)C (configuration not stated)	10 µM	
COc1ccc(OCCCN(C)CCc2ccc(OC)c(OC)c2OC)c(C2Sc3ccccc3N2C(C)=O)c1 (configuration not stated)	2 µM	
COc1ccc(OCCCCN(CCc2cc(OC)c(OC)c(OC)c2)C2CC2)c(C2Sc3ccccc3N2C(C)=O)c1 (configuration not stated)	1.2 µM	
COc1ccc(OCCCCN)c(C2Sc3ccccc3N2C(C)=O)c1 (configuration not stated)	> 100 µM	
COc1cccc(C2Sc3ccccc3N2C(C)=O)c1OCCCN(C)C (configuration not stated)	13 µM	
COc1ccc(OCCCCN2CCN(CCc3cc(OC)c(OC)c(OC)c3)CC2)c(C2Sc3ccccc3N2C(C)=O)c1 (configuration not stated)	0.47 µM	

Structure (SMILES)	IC50 [1]	other results
CC(=O)N1c2ccccc2SC1c1cc(Cl)ccc1OCCCCN1CCC(C(=O)c2ccccc2)CC1 (configuration not stated)	13 µM	
CC(=O)N1c2ccccc2SC1c1cccc(OCCCN(C)C)c1 (configuration not stated)	11 µM	
COc1ccc(OCCCCN2CCC(C(=O)c3ccc(Cl)cc3)CC2)c(C2Sc3ccccc3N2C(C)=O)c1 (configuration not stated)	8.7 µM	
COc1ccc(OCCCN(C)C)c(C2Sc3ccccc3N2C(C)=O)c1 (configuration not stated)	1.6 µM	
COc1ccc([C@@H]2Sc3ccccc3N(CCN(C)C)C(=O)[C@@H]2OC(C)=O)cc1 [DILTIAZEM]	0.17 µM	ED50 [2]: > 30 mg/kg; Decrease of SBP [3]: 22.5 mmHg; Decrease of SBP [4]: 44.2 mmHg; EC30 [6]: 0.44 µM; EC10 [5]: 2.6 µM; Ratio [7]: 6.5
COc1ccc(OCCCCCN(C)C2CCCCC2)c(C2Sc3ccccc3N2C=O)c1 (configuration not stated)	2.7 µM	
CC(=O)N1c2ccccc2SC1c1ccccc1OCCN(C)C (configuration not stated)	17 µM	
COc1ccc(OCCCCN2CCC(C(=O)c3ccc(F)cc3)CC2)c(C2Sc3ccccc3N2C(C)=O)c1 (configuration not stated)	1.6 µM	
COc1ccc(OCCCCCCN2CCN(CCc3ccc(OC)c(OC)c3)CC2)c(C2Sc3ccccc3N2C(C)=O)c1 (configuration not stated)	11 µM	
COc1ccc(OCCCCCN(C)CCc2ccc(OC)c(OC)c2OC)c(C2Sc3ccccc3N2C(C)=O)c1 (configuration not stated)	8 µM	
COC(=O)C1=C(C)NC(C)=C(C(=O)OC)C1c1ccccc1[N+](=O)[O-] [NIFEDIPINE]		ED50 [2]: > 30 mg/kg
COc1ccc(OCCCCN2CCN(CCc3ccc(OC)c(OC)c3)CC2)c(C2Sc3ccccc3N2C(C)=O)c1 (configuration not stated)	0.64 µM	
CCC(=O)N1c2ccccc2SC1c1ccccc1OCCCN(C)C1CCCCC1 (configuration not stated)	3.2 µM	
COc1ccc(OCCCCN2CCC(C(=O)c3ccc(F)cc3)CC2)c(C2Sc3ccccc3N2C=O)c1 (configuration not stated)	4.8 µM	
COC(=O)C1=C(C)NC(C)=C(C(=O)OCCN(C)Cc2ccccc2)C1c1cccc([N+](=O)[O-])c1 (configuration not stated) [NICARDIPINE]		ED50 [2]: > 30 mg/kg
COc1ccc(OCCCCN2CCN(CCc3cc(OC)c(OC)c(OC)c3)CC2)c(C2Sc3ccccc3N2C=O)c1 (configuration not stated)	2.6 µM	
CCC(=O)N1c2ccccc2SC1c1cc(OC)ccc1OCCCCN1CCC(C(=O)c2ccccc2)CC1 (configuration not stated)	10 µM	
CC(=O)N1c2ccccc2SC1c1cc([N+](=O)[O-])ccc1OCCCCN1CCC(C(=O)c2ccccc2)CC1 (configuration not stated)	4.8 µM	
COc1ccc(CCN(C)CCCC(C#N)(c2ccc(OC)c(OC)c2)C(C)C)cc1OC (configuration not stated) [VERAPAMIL]	0.1 µM	ED50 [2]: > 30 mg/kg; Decrease of SBP [3]: 83.3 mmHg; Decrease of SBP [8]: 24.2 mmHg
CC(=O)N1c2ccccc2SC1c1cc(Cl)ccc1OCCCN(C)C (configuration not stated)	3.8 µM	
COc1ccc(OCCCN2CCN(CCc3ccc(OC)c(OC)c3)CC2)c(C2Sc3ccccc3N2C(C)=O)c1 (configuration not stated)	3 µM	
Clc1ccccc1CN1CCc2sccc2C1 [TICLOPIDINE]		ED50 [2]: 260 mg/kg

Continued, in another order:

IC50 [1]	Structure (SMILES)	other results
1.2 µM	CCC(=O)N1c2ccccc2SC1c1cc(OC)ccc1OCCCCN1CCN(CCc2cc(OC)c(OC)c(OC)c2)CC1 (configuration not stated)	
2 µM	CNCCCCOc1ccc(OC)cc1C1Sc2ccccc2N1C(C)=O (configuration not stated)	
17 µM	COc1ccc(OCCCCCN2CCC(C(=O)c3ccccc3)CC2)c(C2Sc3ccccc3N2C(C)=O)c1 (configuration not stated)	
2.3 µM	COc1cc(CCN2CCN(CCCCOc3ccc(Cl)cc3C3Sc4ccccc4N3C(C)=O)CC2)cc(OC)c1OC (configuration not stated)	
36 µM	CC(=O)N1c2ccccc2SC1c1ccc(OCCN(C)C)cc1 (configuration not stated)	
0.66 µM	COc1ccc(OCCCCN(C)CCc2ccc(OC)c(OC)c2)c(C2Sc3ccccc3N2C(C)=O)c1 (configuration not stated)	
1.2 µM	COc1ccc(OCCCCN(C)CCCc2ccc(OC)c(OC)c2OC)c(C2Sc3ccccc3N2C(C)=O)c1 (configuration not stated)	
0.82 µM	COc1ccc(OCCCCCN2CCN(CCc3ccc(OC)c(OC)c3)CC2)c(C2Sc3ccccc3N2C(C)=O)c1 (configuration not stated)	
4.4 µM	CC(=O)N1c2ccccc2SC1c1ccc(OCCCN(C)C2CCCCC2)cc1 (configuration not stated)	
4.2 µM	COc1ccc(OCCCN(C)C2CCCCC2)c(C2Sc3ccccc3N2C(C)=O)c1 (configuration not stated)	
1.6 µM	COc1ccc(OCCCCN(C)CC(C)c2ccc(OC)c(OC)c2)c(C2Sc3ccccc3N2C(C)=O)c1 (configuration not stated)	
1.2 µM	COc1ccc(OCCCCCN(C)C2CCCCC2)c(C2Sc3ccccc3N2C(C)=O)c1 (configuration not stated)	
0.13 µM	COc1ccc(OCCCCN(CCc2cc(OC)c(OC)c(OC)c2)C(C)C)c(C2Sc3ccccc3N2C(C)=O)c1 (configuration not stated)	
1.4 µM	COc1ccc(OCCCCN2CCC(C(=O)c3ccccc3)CC2)c(C2Sc3ccccc3N2C(C)=O)c1 (configuration not stated)	
4 µM	CN(CCCOc1ccccc1C1Sc2ccccc2N1C=O)C1CCCCC1 (configuration not stated)	
> 100 µM	CC(=O)N1CCSC1c1ccc(OCCN(C)C)cc1 (configuration not stated)	
4.1 µM	CC(=O)N1CCSC1c1cc([N+](=O)[O-])ccc1OCCCN(C)C (configuration not stated)	
4 µM	COc1ccc(OCCCCN(C)C2CCCCC2)c(C2Sc3ccccc3N2C(C)=O)c1 (configuration not stated)	
1.3 µM	COc1ccc(OCCCCCN(C)CCc2ccc(OC)c(OC)c2)c(C2Sc3ccccc3N2C(C)=O)c1 (configuration not stated)	
